Experiments:
[1] = test system: MC-38; assay: Cytotoxicity against […] cells at 1.5 ug/mL by Valeriote soft agar disk diffusion method
[2] = test system: L1210; assay: Cytotoxicity against mouse L1210 cells at 1.5 ug/mL by Valeriote soft agar disk diffusion method
[3] = Cytotoxicity against human NCI60 cells; format: functional; details: for TGI: read-out: pTGI (converted)
[4] = test system: L1210; assay: Cytotoxicity against mouse L1210 cells at 1.5 ug/mL by Valeriote soft agar disk diffusion method; format: functional
Procedure, shortened: (§1)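 Corbett–Valeriote soft agar disk diffusion assay, with doses given per disk. Zones of inhibition around sample disks were compared between solid tumor cells (Colon38, ColonH116, LungH125) and either leukemia cells (L1210 or CEM) or normal CFU-GM cells. Zone sizes were used to score differential (solid tumor-selective) cytotoxicity.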

[5] = test system: CCRF-CEM; assay: Cytotoxicity against human CEM cells at 1.5 ug/mL by Valeriote soft agar disk diffusion method; format: functional
Procedure, shortened: as §1

[6] = test system: CCRF-CEM; assay: Cytotoxicity against human CEM cells at 1.5 ug/mL by Valeriote soft agar disk diffusion method
[7] = Cytotoxicity against human H116 cells at 1.5 ug/mL by Valeriote soft agar disk diffusion method; format: functional
Procedure, shortened: as §1

[8] = Cytotoxicity against human H125 cells at 1.5 ug/mL by Valeriote soft agar disk diffusion method; format: functional
Procedure, shortened: as §1

[9] = test system: MC-38; assay: Cytotoxicity against […] cells at 1.5 ug/mL by Valeriote soft agar disk diffusion method; format: functional
Procedure, shortened: as §1

[10] = Cytotoxicity against human H125 cells at 1.5 ug/mL by Valeriote soft agar disk diffusion method
[11] = Cytotoxicity against human H116 cells at 1.5 ug/mL by Valeriote soft agar disk diffusion method
[12] = test system: MC-38; assay: Cytotoxicity against […] cells at 63 ug/disk by Valeriote soft agar disk diffusion method; format: functional
Procedure, shortened: (§2)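 Corbett–Valeriote soft agar disk diffusion assay. Sample is loaded onto a disk at the stated µg/disk and placed on soft agar cultures of the cells. The read-out is the size of the zone of inhibition around the disk. Zones for the solid tumour line (Colon38) are compared with those for leukaemia cells (L1210) or normal CFU-GM cells to judge differential cytotoxicity.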

[13] = Cytotoxicity against human CFU-GM cells at 63 ug/disk by Valeriote soft agar disk diffusion method; format: cell-based
Procedure, shortened: as §2

[14] = test system: L1210; assay: Cytotoxicity against mouse L1210 cells at 63 ug/disk by Valeriote soft agar disk diffusion method; format: functional
Procedure, shortened: as §2

[15] = test system: MC-38; assay: Cytotoxicity against […] cells at 1.8 ug/mL by Valeriote soft agar disk diffusion method; format: functional
Procedure, shortened: as §1

[16] = Cytotoxicity against human CFU-GM cells at 113 ug/disk by Valeriote soft agar disk diffusion method; format: cell-based
Procedure, shortened: as §2

[17] = test system: MC-38; assay: Cytotoxicity against […] cells at 113 ug/disk by Valeriote soft agar disk diffusion method; format: functional
Procedure, shortened: as §2

[18] = test system: L1210; assay: Cytotoxicity against mouse L1210 cells at 113 ug/disk by Valeriote soft agar disk diffusion method; format: functional
Procedure, shortened: as §2

Molecule `C=C1[C@@H](O)C[C@H]2C(C)(C)C[C@H](Cl)C[C@]2(C)[C@H]1C[C@H](O)[C@H]1CC(=O)NC1=O` [CHLOROLISSOCLIMIDE] has an Activity [1] of 550 Zone units, an Activity [2] of 550 Zone units and a GI50 [3] of 0.00575 µM. The LC50 [3] was 16.6 µM, the TGI [3] was 0.129 µM and the Activity [4] was 550 Zone units. It also gave an Activity [5] of 550 Zone units, an Activity [6] of 550 Zone units and an Activity [7] of 550 Zone units. The Activity [8] was 550 Zone units, the Activity [9] was 550 Zone units and the Activity [10] was 550 Zone units. The Activity [11] was 550 Zone units.
`C=C1[C@@H](O)C[C@H]2C(C)(C)[C@@H](O)[C@H](Cl)C[C@]2(C)[C@H]1C[C@H](O)[C@H]1CC(=O)NC1=O` showed an Activity [12] of 400 Zone units, an Activity [13] of 100 Zone units and an Activity [14] of 500 Zone units.
`C=C1[C@@H](O)C[C@H]2C(C)(C)[C@@H](Cl)[C@H](Cl)C[C@]2(C)[C@H]1C[C@H](O)[C@H]1CC(=O)NC1=O` [DICHLOROLISSOCLIMIDE] showed an Activity [2] of 550 Zone units, a GI50 [3] of 0.00549 µM and an LC50 [3] of 20 µM. The TGI [3] was 0.123 µM, the Activity [4] was 550 Zone units and the Activity [5] was 550 Zone units. For the same molecule, the Activity [15] was 550 Zone units, the Activity [6] was 550 Zone units and the Activity [7] was 550 Zone units. The Activity [8] was 550 Zone units, the Activity [9] was 550 Zone units and the Activity [10] was 550 Zone units. For the same molecule, the Activity [11] was 550 Zone units.
Molecule `CC1=CC(=O)[C@H]2C(C)(C)[C@@H](Cl)[C@H](Cl)C[C@]2(C)[C@H]1C[C@H](O)[C@H]1CC(=O)NC1=O` [HATERUMAIMIDE D] has a GI50 [3] of 0.977 µM, an LC50 [3] of 44.7 µM and a TGI [3] of 12.3 µM.
For `C=C1CC(=O)[C@H]2C(C)(C)[C@@H](Cl)[C@H](Cl)C[C@]2(C)[C@H]1C[C@H](O)[C@H]1CC(=O)NC1=O`, the Activity [16] was 350 Zone units, the Activity [17] was 650 Zone units and the Activity [18] was 250 Zone units.
